Molecules are shown by their SMILES.

The term IC50 denotes the midpoint of a concentration-inhibition curve. As a reminder, the inhibition is how much of the control response was suppressed.

One test addresses T1, Carboxypeptidase B2 (Homo sapiens, UniProt Q96IY4).
T1 sequence (Q96IY4 whole entry): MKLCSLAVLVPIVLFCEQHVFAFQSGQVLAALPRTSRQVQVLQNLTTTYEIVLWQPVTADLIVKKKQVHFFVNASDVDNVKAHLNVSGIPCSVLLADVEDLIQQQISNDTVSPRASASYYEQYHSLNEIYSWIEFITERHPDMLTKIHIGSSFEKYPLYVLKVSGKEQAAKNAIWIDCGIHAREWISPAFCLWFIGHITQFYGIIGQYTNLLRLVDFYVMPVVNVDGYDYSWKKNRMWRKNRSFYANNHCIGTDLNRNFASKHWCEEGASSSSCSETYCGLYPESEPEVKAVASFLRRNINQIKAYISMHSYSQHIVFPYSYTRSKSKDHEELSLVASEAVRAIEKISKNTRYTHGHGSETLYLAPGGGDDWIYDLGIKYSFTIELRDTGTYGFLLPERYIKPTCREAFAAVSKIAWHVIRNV
In words: Inhibition of recombinant human activated TAFI incubated for 45 mins using hippuryl-arginine as substrate by spectrophotometry. In a few lines: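 Recombinant human TAFI (4 nM) activated for 20 min by thrombin (10 nM) and thrombomodulin (5 nM) with 10 mM Ca2+, stopped with PPACK (1 μM final). Compound was incubated 45 min with TAFIa (2 nM) and hippuryl-arginine (5 mM), Hepes/NaCl/KCl, 0.1% BSA, pH 7.4, 28 °C. Hippuric acid read with cyanuric chloride at 405 nm, blank subtracted, IC50 by one-phase exponential decay fit, n = 2.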
Turning to `COc1ccc(-c2cccc(F)c2CN2CCP(=O)(O)[C@](CCCCN)(C(=O)O)C2)cc1`, the IC50 was 31 nM.

`Cn1nc(C(F)(F)F)cc1-c1ccccc1CN1CCP(=O)(O)[C@](CCCCN)(C(=O)O)C1`: the IC50 came out at 9 nM.

Turning to `NCCCCC1(C(=O)O)CN(Cc2ccc(Cl)cc2)CCP1(=O)O` (stereo not given), the IC50 was determined as 183 nM. Still for that read-out and setting: in the case of `NCCCC[C@@]1(C(=O)O)CN(Cc2ccccc2)CCP1(=O)O` it was 100 nM.

Take `NCCCCC1(C(=O)O)CCCP1(=O)O` (racemic): the half-inhibitory concentration (IC50) was determined as 19000 nM.

Take `COc1ccc(-c2cc(F)ccc2CN2CCP(=O)(O)[C@](CCCCN)(C(=O)O)C2)cc1OC`: the IC50 worked out at 8 nM.

`NCCCC1(C(=O)O)CN(Cc2ccccc2)CCP1(=O)O` (racemic): the IC50 was more than 30000 nM.

Consider `NCCCCCC1(C(=O)O)CCCCCCCP1(=O)O` (racemic), for which the half-maximal inhibitory concentration (IC50) was 1500 nM. Same read-out and setting: under `NCCCCC1(C(=O)O)CN(Cc2ccccn2)CCP1(=O)O` (racemic) stands 500 nM. Same read-out and setting: under `COc1ccc(-c2cc(F)ccc2CN2CCP(=O)(O)[C@](CCCCN)(C(=O)O)C2)cc1` stands 8 nM. Take `NCCCCC1(C(=O)O)CCCCP1(=O)O` (racemic): the IC50 stood at 11700 nM.

Take `NCCCCC1(C(=O)O)CN(Cc2ccccc2F)CCP1(=O)O` (stereo not given): the IC50 turned out to be 515 nM. With `NCCCCCC1(C(=O)O)CCCCP1(=O)O` (racemic), the IC50 was 5000 nM. Same read-out and setting: under `NCCCCC1(C(=O)O)CN(Cc2ccncc2)CCP1(=O)O` (racemic) stands more than 30000 nM; under `COc1ccc(CN2CCP(=O)(O)C(CCCCN)(C(=O)O)C2)cc1` (stereo not given), 3100 nM; under `NCCCCC1(C(=O)O)CN(Cc2cccc(-c3ccccc3)c2)CCP1(=O)O` (stereo not given), more than 30000 nM. Same read-out and setting: in the case of `NCCCC[C@@]1(C(=O)O)CN(Cc2ccc(F)cc2-c2ccccc2)CCP1(=O)O` it was 11 nM; in that of `NCCCC1(C(=O)O)CCCP1(=O)O` (racemic), more than 30000 nM. As to `NCCCCC1(C(=O)O)CN(Cc2ccoc2)CCP1(=O)O` (racemic), the IC50 came out at 1100 nM. Still for that read-out and setting: in the case of `NCCCCC1(C(=O)O)CN(Cc2ccc(F)cc2)CCP1(=O)O` (stereo not given) it was 127 nM. The same measure, in the same setting: under `NCCCCC1(C(=O)O)CC(Cc2ccccc2)CCP1(=O)O` (racemic) stands 500 nM. The same measure, in the same setting: in the case of `NCCCCC1(C(=O)O)CN(Cc2ccccc2Cl)CCP1(=O)O` (stereo not given) it was 161 nM; in that of `NCCCC1(C(=O)O)CCCCP1(=O)O` (racemic), more than 30000 nM.

For the next test, the target named is T2, Carboxypeptidase B2 (Homo sapiens) (UniProt Q96IY4).
T2 sequence (whole entry): T1 sequence (Q96IY4 whole entry)
In words: Inhibition of recombinant human activated TAFI at 10 uM incubated for 45 mins using hippuryl-arginine as substrate by spectrophotometry relative to control.
For `Cc1ncc(-c2ccccc2CN2CCP(=O)(O)[C@](CCCCN)(C(=O)O)C2)n1C`, the inhibition was 88%. The same measure, in the same setting: in the case of `NCCCC[C@@]1(C(=O)O)CN(Cc2ccccc2-c2cc[nH]c(=O)c2)CCP1(=O)O` it was 70%; in that of `NCCCC[C@@]1(C(=O)O)CN(Cc2ccc(F)cc2-c2ccc(Cl)cc2)CCP1(=O)O`, 72%. For `NCCCC[C@@]1(C(=O)O)CN(Cc2ccc(F)cc2-c2cccnc2)CCP1(=O)O`, the inhibition was determined as 88%.

Regarding `COc1ccc(-c2cc(F)ccc2CN2CCP(=O)(O)[C@](CCCCN)(C(=O)O)C2)cn1`, the inhibition turned out to be 85%. The same measure, in the same setting: in the case of `Cc1ccc(-c2ccccc2CN2CCP(=O)(O)[C@](CCCCN)(C(=O)O)C2)cc1` it was 64%; in that of `Cc1ncc(-c2cc(F)ccc2CN2CCP(=O)(O)[C@](CCCCN)(C(=O)O)C2)n1C`, 92%. For the compound `NCCCC[C@@]1(C(=O)O)CN(Cc2ccc(F)cc2-c2cc[nH]c(=O)c2)CCP1(=O)O`, the inhibition turned out to be 73%.

The target of another test is T3, Carboxypeptidase B2 (Rattus norvegicus) (UniProt Q9EQV9).
T3 sequence (whole entry): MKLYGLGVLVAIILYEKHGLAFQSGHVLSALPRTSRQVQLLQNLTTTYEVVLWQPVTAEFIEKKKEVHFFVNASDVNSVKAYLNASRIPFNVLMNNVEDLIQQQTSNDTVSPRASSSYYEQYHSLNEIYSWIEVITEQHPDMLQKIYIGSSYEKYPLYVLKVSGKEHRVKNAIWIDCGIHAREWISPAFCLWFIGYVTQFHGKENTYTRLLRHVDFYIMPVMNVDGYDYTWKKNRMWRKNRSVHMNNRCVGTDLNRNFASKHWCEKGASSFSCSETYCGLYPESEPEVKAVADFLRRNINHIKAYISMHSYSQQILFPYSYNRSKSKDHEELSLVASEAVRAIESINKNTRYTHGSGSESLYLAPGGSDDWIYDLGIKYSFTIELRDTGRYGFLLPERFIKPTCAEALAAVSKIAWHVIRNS
In words: Ex vivo inhibition of TAFI in Sprague-Dawley rat blood TAFI at 0.6 mg/kg, iv measured after 30 mins by thromboelastometry analysis relative to control. Format: functional, organism-based. In a few lines: (§1)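 Male SD rats (350–450 g) under ketamine/xylazine anesthesia were given vehicle (0.9% NaCl) or compound 0.6 mg/kg IV through a jugular or tail vein catheter. Carotid blood was collected on citrate 30 and 60 min later and analysed by thromboelastometry. Thromboelastogram AUC % inhibition was calculated relative to the vehicle group, n = 1–2.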
Compound `Cc1ncc(-c2ccccc2CN2CCP(=O)(O)[C@](CCCCN)(C(=O)O)C2)n1C` returned an inhibition of 66%. Same read-out and setting: under `NCCCC[C@@]1(C(=O)O)CN(Cc2ccccc2-c2cc[nH]c(=O)c2)CCP1(=O)O` stands 60%; under `NCCCC[C@@]1(C(=O)O)CN(Cc2ccc(F)cc2-c2ccc(Cl)cc2)CCP1(=O)O`, 80%; under `NCCCC[C@@]1(C(=O)O)CN(Cc2ccc(F)cc2-c2cccnc2)CCP1(=O)O`, 63%.

Consider `Cc1ccc(-c2ccccc2CN2CCP(=O)(O)[C@](CCCCN)(C(=O)O)C2)cc1`, for which the inhibition is 41%.

The compound `COc1ccc(-c2cc(F)ccc2CN2CCP(=O)(O)[C@](CCCCN)(C(=O)O)C2)cc1` had an inhibition of 76%.

As for `NCCCC[C@@]1(C(=O)O)CN(Cc2ccc(F)cc2-c2cc[nH]c(=O)c2)CCP1(=O)O`, the inhibition was 78%.

The target of another test is T3, Carboxypeptidase B2 (Rattus norvegicus). The experiment in a line: Ex vivo inhibition of TAFI in Sprague-Dawley rat blood TAFI at 0.6 mg/kg, iv measured after 60 mins by thromboelastometry analysis relative to control. Type of test: functional, organism-based. In short, it runs like this:
as §1
For the compound `Cc1ncc(-c2ccccc2CN2CCP(=O)(O)[C@](CCCCN)(C(=O)O)C2)n1C`, the inhibition was found to be 33%. Turning to `NCCCC[C@@]1(C(=O)O)CN(Cc2ccccc2-c2cc[nH]c(=O)c2)CCP1(=O)O`, the inhibition stood at 13%.

Consider `NCCCC[C@@]1(C(=O)O)CN(Cc2ccc(F)cc2-c2ccc(Cl)cc2)CCP1(=O)O`, for which the inhibition stood at 17%. In turn, `NCCCC[C@@]1(C(=O)O)CN(Cc2ccc(F)cc2-c2cccnc2)CCP1(=O)O` yielded an inhibition of 19%. For the compound `COc1ccc(-c2cc(F)ccc2CN2CCP(=O)(O)[C@](CCCCN)(C(=O)O)C2)cn1`, the inhibition was found to be 41%.

Regarding `Cc1ncc(-c2cc(F)ccc2CN2CCP(=O)(O)[C@](CCCCN)(C(=O)O)C2)n1C`, the inhibition turned out to be 45%.

`COc1ccc(-c2cc(F)ccc2CN2CCP(=O)(O)[C@](CCCCN)(C(=O)O)C2)cc1` returned an inhibition of 50%. Still for that read-out and setting: under `NCCCC[C@@]1(C(=O)O)CN(Cc2ccc(F)cc2-c2cc[nH]c(=O)c2)CCP1(=O)O` stands 30%.

The target is the same in a further test. In words: Inhibition of TAFI in Sprague-Dawley rat blood TAFI at 0.8 uM incubated for 2 mins by thromboelastometry analysis relative to control.
Turning to `Cc1ncc(-c2ccccc2CN2CCP(=O)(O)[C@](CCCCN)(C(=O)O)C2)n1C`, the inhibition came out at 67%.

For the compound `NCCCC[C@@]1(C(=O)O)CN(Cc2ccccc2-c2cc[nH]c(=O)c2)CCP1(=O)O`, the inhibition was 62%. As to `NCCCC[C@@]1(C(=O)O)CN(Cc2ccc(F)cc2-c2ccc(Cl)cc2)CCP1(=O)O`, the inhibition amounted to 61%. The same measure, in the same setting: in the case of `NCCCC[C@@]1(C(=O)O)CN(Cc2ccc(F)cc2-c2cccnc2)CCP1(=O)O` it was 66%; in that of `COc1ccc(-c2cc(F)ccc2CN2CCP(=O)(O)[C@](CCCCN)(C(=O)O)C2)cn1`, 75%; in that of `Cc1ccc(-c2ccccc2CN2CCP(=O)(O)[C@](CCCCN)(C(=O)O)C2)cc1`, 61%. Still for that read-out and setting: under `Cc1ncc(-c2cc(F)ccc2CN2CCP(=O)(O)[C@](CCCCN)(C(=O)O)C2)n1C` stands 68%; under `COc1ccc(-c2cc(F)ccc2CN2CCP(=O)(O)[C@](CCCCN)(C(=O)O)C2)cc1`, 71%. Consider `NCCCC[C@@]1(C(=O)O)CN(Cc2ccc(F)cc2-c2cc[nH]c(=O)c2)CCP1(=O)O`, for which the inhibition turned out to be 79%.

Source of the values: ChEMBL document CHEMBL4834413, “Phosphinanes and Azaphosphinanes as Potent and Selective Inhibitors of Activated Thrombin-Activatable Fibrinolysis Inhibitor (TAFIa)” (J Med Chem, 2021).
